Activity calls are given as the source filed them. No cut-off for these calls is given here.
How the values were obtained:
Assay type in all cases: functional, cell-based
[1] = molecular target: T1, Toll-like receptor 7 (Homo sapiens) (UniProt Q9NYK1); test: Agonist activity at human TLR7 expressed in Ramos blue cells assessed as stimulation of NF-kB/AP-1 activity at 20 uM incubated for 18 hrs using quanti blue assay based SEAP reporter gene assay
T1 sequence (whole entry): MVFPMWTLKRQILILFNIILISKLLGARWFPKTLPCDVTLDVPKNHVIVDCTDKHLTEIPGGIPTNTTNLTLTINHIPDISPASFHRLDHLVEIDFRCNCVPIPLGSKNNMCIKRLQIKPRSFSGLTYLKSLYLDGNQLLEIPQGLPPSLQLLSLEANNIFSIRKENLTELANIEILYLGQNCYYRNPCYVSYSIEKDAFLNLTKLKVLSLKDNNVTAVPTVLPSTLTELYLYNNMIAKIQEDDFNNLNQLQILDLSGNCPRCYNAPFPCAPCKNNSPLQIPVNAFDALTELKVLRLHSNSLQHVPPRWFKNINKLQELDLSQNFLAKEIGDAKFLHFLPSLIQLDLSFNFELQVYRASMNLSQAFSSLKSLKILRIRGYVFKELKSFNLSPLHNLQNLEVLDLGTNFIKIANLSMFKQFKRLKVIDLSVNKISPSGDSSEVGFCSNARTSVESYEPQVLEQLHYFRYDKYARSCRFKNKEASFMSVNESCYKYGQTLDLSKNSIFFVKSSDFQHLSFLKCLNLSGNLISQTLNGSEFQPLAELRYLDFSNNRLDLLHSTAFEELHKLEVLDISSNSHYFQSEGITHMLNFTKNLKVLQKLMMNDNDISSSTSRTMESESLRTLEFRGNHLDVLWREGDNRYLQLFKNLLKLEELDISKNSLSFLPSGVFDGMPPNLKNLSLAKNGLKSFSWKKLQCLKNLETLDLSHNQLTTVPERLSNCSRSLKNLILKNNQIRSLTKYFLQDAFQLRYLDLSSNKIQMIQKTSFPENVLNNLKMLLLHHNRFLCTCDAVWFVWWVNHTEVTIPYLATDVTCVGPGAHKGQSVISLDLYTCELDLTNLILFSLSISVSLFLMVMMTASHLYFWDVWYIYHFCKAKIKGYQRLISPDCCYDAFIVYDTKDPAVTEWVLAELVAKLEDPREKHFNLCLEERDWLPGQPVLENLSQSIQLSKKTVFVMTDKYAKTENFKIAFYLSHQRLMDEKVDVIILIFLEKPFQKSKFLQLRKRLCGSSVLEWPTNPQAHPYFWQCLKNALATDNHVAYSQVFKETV
In short: (§1)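 Ramos-Blue control cells (TLR3/7/9 and Nod1, no Nod2; stable NF-κB/AP-1-inducible SEAP reporter) at 1 × 10^6 cells/mL, exposed 18 h to 20 μM compound. SEAP in supernatant read with QUANTI-Blue reagent (3 h, 37 °C), absorbance 640 nm; activity compared with untreated cells.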

PBMC = test: Immunomodulatory activity in human PBMCs assessed as increase in PMA/ionomycin-induced IL-1beta release at 20 uM incubated for 18 hrs by multiplexed cytokine assay
In short: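 Ficoll-isolated human PBMC, 1 × 10^6 cells per well, treated with 20 μM compound (DMSO ≤0.1%) plus PMA 3.33 ng/mL and ionomycin 500 nM for 18 h at 37 °C, 5% CO2. Cell-free supernatant cytokines measured by CBA human inflammatory kit on a flow cytometer against recombinant standards. Reported as % of PMA/ionomycin-only release; duplicates, three experiments, three donors.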

[2] = molecular target: T2, Nucleotide-binding oligomerization domain-containing protein 1 (Homo sapiens) (UniProt Q9Y239); test: Agonist activity at human NOD1 expressed in Ramos blue cells assessed as stimulation of NF-kB/AP-1 activity at 20 uM incubated for 18 hrs using quanti blue assay based SEAP reporter gene assay; in short: as §1
T2 sequence (whole entry): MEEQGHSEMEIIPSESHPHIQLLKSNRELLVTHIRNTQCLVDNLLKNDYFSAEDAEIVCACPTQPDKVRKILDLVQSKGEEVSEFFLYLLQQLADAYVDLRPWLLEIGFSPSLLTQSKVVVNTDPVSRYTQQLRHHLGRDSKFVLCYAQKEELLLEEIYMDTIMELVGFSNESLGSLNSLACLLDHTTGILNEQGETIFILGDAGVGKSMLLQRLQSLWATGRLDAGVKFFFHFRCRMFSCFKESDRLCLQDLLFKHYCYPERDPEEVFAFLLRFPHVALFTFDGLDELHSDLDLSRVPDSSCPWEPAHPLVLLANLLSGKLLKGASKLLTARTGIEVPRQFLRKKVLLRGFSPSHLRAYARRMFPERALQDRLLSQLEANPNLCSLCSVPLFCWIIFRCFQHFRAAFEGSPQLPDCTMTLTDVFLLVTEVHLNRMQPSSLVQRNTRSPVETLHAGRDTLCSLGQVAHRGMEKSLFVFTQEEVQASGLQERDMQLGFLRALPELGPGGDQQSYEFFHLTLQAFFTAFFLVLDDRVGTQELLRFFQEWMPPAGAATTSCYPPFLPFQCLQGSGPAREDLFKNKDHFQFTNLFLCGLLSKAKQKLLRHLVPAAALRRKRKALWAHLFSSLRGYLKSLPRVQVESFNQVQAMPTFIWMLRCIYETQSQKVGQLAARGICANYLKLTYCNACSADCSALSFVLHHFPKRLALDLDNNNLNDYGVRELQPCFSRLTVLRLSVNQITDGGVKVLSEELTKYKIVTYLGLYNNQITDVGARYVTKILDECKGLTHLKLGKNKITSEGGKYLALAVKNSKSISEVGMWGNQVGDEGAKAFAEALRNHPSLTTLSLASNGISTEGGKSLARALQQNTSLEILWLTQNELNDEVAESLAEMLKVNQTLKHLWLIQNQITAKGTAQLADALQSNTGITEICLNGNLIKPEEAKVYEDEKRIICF

Row | SMILES | Activity [1] | Activity [2] | Activity (PBMC)
1 | CCOC(=O)CC[C@@H](NC(=O)[C@H](C)NC(=O)CNC(=O)c1cc2ccccc2[nH]1)C(=O)OCC | inactive | inactive | Active
2 | CCCCOC(=O)[C@@H](CCC(N)=O)NC(=O)[C@H](C)NC(=O)[C@@H](C)O[C@H]1[C@H](O)[C@@H](CO)OC(O)[C@@H]1NC(C)=O (some centres undefined) [MURABUTIDE] | inactive | inactive | Active
3 | CCOC(=O)CC[C@@H](NC(=O)[C@H](C)NC(=O)C1=C2c3ccccc3S(=O)(=O)N2CCC1)C(=O)OCC | inactive | inactive | Active
4 | CCOC(=O)CC[C@@H](NC(=O)[C@H](C)NC(=O)CNC(=O)c1cc2ccccc2[nH]1)C(N)=O | inactive | inactive | inactive

More lines, main results first:

Row | Activity [1] | Activity [2] | SMILES | Activity (PBMC)
5 | inactive | inactive | CCOC(=O)CC[C@@H](NC(=O)[C@H](C)NC(=O)COCCN1C(=O)c2ccccc2S1(=O)=O)C(=O)OCC | inactive
6 | inactive | inactive | CCOC(=O)CC[C@@H](NC(=O)[C@H](C)NC(=O)COCCN1C(=O)c2ccccc2S1(=O)=O)C(N)=O | inactive
7 | inactive | inactive | CCOC(=O)CC[C@@H](NC(=O)[C@H](C)NC(=O)CCCCN1C(=O)c2ccccc2S1(=O)=O)C(N)=O | inactive
8 | inactive | inactive | CCOC(=O)CC[C@@H](NC(=O)[C@H](C)NC(=O)CCCCN1C(=O)c2ccccc2S1(=O)=O)C(=O)OCC | inactive

From ChEMBL document CHEMBL2163344, “Immunomodulatory properties of novel nucleotide oligomerization domain 2 (nod2) agonistic desmuramyldipeptides” (J Med Chem, 2012)
